{"data": "Experimental data pooled from the literature", "observed": "cell growth or viability", "note": "Each line is one published result; the experiments were not run side by side."}
{"Compound": "CN1CCN(CC(=O)Nc2cccc(C(=O)Nc3ccc4[nH]ncc4c3)c2)CC1", "cell line": "KM12", "technique": "ATP luminescence", "time": "72 h", "IC50 [µM]": "> 50"}
{"Compound": "O=C(N/N=C1\\C(=O)N(c2ccccc2)c2ccccc21)c1cc2ccccc2[nH]1", "cell line": "ZR75", "IC50 [µM]": 1.32}
{"Compound": "CN1CCN(Cc2ccc(Nc3ncc(Cl)c(Nc4ccccc4S(=O)(=O)N(C)C)n3)cc2)CC1", "cell line": "PSN1", "IC50 [µM]": 0.006}
{"Compound": "Cc1cc(Nc2ncc(Cl)c(Nc3ccccc3S(=O)(=O)C(C)C)n2)c(OC(C)C)cc1C1CCNCC1", "cell line": "Rh41", "time": "72 h", "IC50 [µM]": 0.35}
{"Compound": "[Fe+2].c1cc[cH-]c1.c1cc[cH-]c1", "cell line": "BL2", "technique": "MTT", "time": "48 h", "IC50 [µM]": "> 100"}
{"Compound": "C[C@@H](Oc1cc(-c2cnn(C3CCNCC3)c2)cnc1N)c1c(Cl)ccc(F)c1Cl", "cell line": "Rh41", "time": "72 h", "IC50 [µM]": 0.45}
{"Compound": "CN1C(=O)/C(=N\\NC(=O)c2cc3ccccc3[nH]2)c2cc(Br)ccc21", "cell line": "ZR75", "IC50 [µM]": 1.01}
{"Compound": "C[C@H]1O[C@@H](n2cc(F)c(=O)[nH]c2=O)[C@H](O)[C@@H]1O", "cell line": "Hep3B", "technique": "CCK-8", "time": "48 h", "IC50 [µM]": 13.2}
{"Compound": "COc1ccc2c(c1)/C(=N/NC(=O)c1cc3ccccc3[nH]1)C(=O)N2C", "cell line": "ZR75", "IC50 [µM]": 1.48}
{"Compound": "O=C(O)CCCc1ccccc1", "cell line": "PSN1", "technique": "MTT", "time": "72 h", "IC50 [µM]": "> 50"}
{"Compound": "O=C(Nc1ccc(I)cc1)Nc1cccc(C(=O)Nc2ccc3[nH]ncc3c2)c1", "cell line": "KM12", "technique": "ATP luminescence", "time": "72 h", "IC50 [µM]": "> 50"}
{"Compound": "O=C(/C=C/C=C/c1ccc2c(c1)OCO2)N1CCCCC1", "cell line": "COR-L23", "technique": "SRB", "IC50 [µM]": 74.8}
{"Compound": "CC1=CC(C)(C)N(Cc2ccccc2)c2ccc(O)cc21", "cell line": "Hep3B", "technique": "MTT", "time": "72 h", "IC50 [µM]": 5.2}
{"Compound": "O=C1NC(=NCc2cccs2)S/C1=C\\c1ccc2ncccc2c1", "cell line": "SR", "IC50 [µM]": 0.372}
{"Compound": "COc1cc2nccc(Oc3ccc(NC(=O)C4(C(=O)Nc5ccc(F)cc5)CC4)cc3)c2cc1OC", "cell line": "Rh41", "time": "72 h", "IC50 [µM]": 2.4}
{"Compound": "Cc1[nH]c2ccccc2c1CCNCc1ccc(/C=C/C(=O)NO)cc1", "cell line": "A2780C/P", "technique": "crystal violet", "time": "48 h", "IC50 [µM]": 0.0088}
{"Compound": "CCCCC(C(=O)COc1c(F)c(F)cc(F)c1F)n1cc([C@@](C)(NCc2ccc3ncccc3c2)C2CCC2)nn1 (stereo partly shown)", "cell line": "BESM", "time": "72 h", "IC50 [µM]": "> 10"}
{"Compound": "O=C(Nc1cccc(C(=O)Nc2ccc3[nH]ncc3c2)c1)Nc1cccc(C(F)(F)F)c1", "cell line": "KM12", "technique": "ATP luminescence", "time": "72 h", "IC50 [µM]": 39.5}
{"Compound": "CCCCC(C(=O)COc1c(F)c(F)cc(F)c1F)n1cc([C@@](C)(NCc2ccc3ncccc3c2)C(C)C)nn1 (stereo partly shown)", "cell line": "BESM", "time": "72 h", "IC50 [µM]": "> 10"}
{"Compound": "CCCCC/C=C/C(=O)CCc1ccc(O)c(OC)c1", "cell line": "COR-L23", "technique": "SRB", "IC50 [µM]": 16.2}
{"Compound": "O=C(Nc1ccc2[nH]ncc2c1)c1cccc(NC(=S)Nc2ccc(F)cc2F)c1", "cell line": "KM12", "technique": "ATP luminescence", "time": "72 h", "IC50 [µM]": 30.6}
{"Compound": "CN1C(=O)/C(=N\\NC(=O)c2cc3ccccc3[nH]2)c2ccccc21", "cell line": "ZR75", "IC50 [µM]": 1.53}
{"Compound": "COc1cc(Nc2nccc(-c3cnn4nc(OC)ccc34)n2)cc(C(F)(F)F)c1", "cell line": "NCI-H2110", "technique": "ATP luminescence", "IC50 [µM]": 0.63}
{"Compound": "O=C(Nc1ccc2[nH]ncc2c1)c1cccc(NC(=O)c2cc(C(F)(F)F)ccc2F)c1", "cell line": "KM12", "technique": "ATP luminescence", "time": "72 h", "IC50 [µM]": 26.8}
{"Compound": "CC(C)C[C@H](NC(=O)[C@H](Cc1ccccc1)NC(=O)c1cnccn1)B(O)O", "cell line": "NCI-H2110", "technique": "ATP luminescence", "IC50 [µM]": 0.017}
{"Compound": "O=C(Nc1ccccc1)Nc1cccc(C(=O)Nc2ccc3[nH]ncc3c2)c1", "cell line": "KM12", "technique": "ATP luminescence", "time": "72 h", "IC50 [µM]": "> 50"}
{"Compound": "CCCCC[C@H](O)CC(=O)CCc1ccc(O)c(OC)c1", "cell line": "COR-L23", "technique": "SRB", "IC50 [µM]": 199}
{"Compound": "O=C(Nc1ccc(Cl)cc1)Nc1cccc(C(=O)Nc2ccc3[nH]ncc3c2)c1", "cell line": "KM12", "technique": "ATP luminescence", "time": "72 h", "IC50 [µM]": "> 50"}
{"Compound": "CN1C(=O)/C(=N\\NC(=O)c2cc3ccccc3[nH]2)c2cc(F)ccc21", "cell line": "ZR75", "IC50 [µM]": 4.31}
{"Compound": "O=C(Nc1ccc2[nH]ncc2c1)c1cccc(NC(=S)Nc2cc(C(F)(F)F)cc(C(F)(F)F)c2)c1", "cell line": "KM12", "technique": "ATP luminescence", "time": "72 h", "IC50 [µM]": 19.6}
{"Compound": "CCCCC(C(=O)COc1c(F)c(F)cc(F)c1F)n1cc([C@@](C)(NCc2ccc3ncccc3c2)C2CC2)nn1 (stereo partly shown)", "cell line": "BESM", "time": "72 h", "IC50 [µM]": "> 10"}
